# Columns and labels:
# [1] = target: T1, Protein kinase C beta type (Homo sapiens, UniProt P05771); assay: Evaluated against recombinant human Protein kinase C beta 1
# Outline: (§1)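 Recombinant human PKC isozymes expressed in SF9 cells via baculovirus, partly purified (50–90%). 32P transfer from 30 μM [32P]ATP to 200 μg/mL histone IIIS in 20 mM Hepes pH 7.5, 10 mM MgCl2, EGTA, CaCl2, phosphatidylserine, and diacylglycerol at the isozyme-dependent level giving half-maximal activation. 10 min at 30 °C, TCA stop, filter counting. No-lipid background subtracted.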
# [2] = target: T1, Protein kinase C beta type; assay: Evaluated against recombinant human Protein kinase C beta 2; outline: as §1
# [3] = target: Protein kinase C gamma type (Homo sapiens, UniProt P05129); assay: Evaluated against recombinant human Protein kinase C gamma; outline: as §1
# [4] = target: Protein kinase C delta type (Homo sapiens, UniProt Q05655); assay: Evaluated against recombinant human Protein kinase C delta; outline: as §1
# [5] = target: Protein kinase C alpha type (Homo sapiens, UniProt P17252); assay: Evaluated against recombinant human Protein kinase C alpha; outline: as §1
# [6] = target: T2, Protein kinase C epsilon type (Homo sapiens, UniProt Q02156); assay: Evaluated against recombinant human Protein kinase C epsilon; outline: as §1
# T2 sequence (Q02156 whole entry): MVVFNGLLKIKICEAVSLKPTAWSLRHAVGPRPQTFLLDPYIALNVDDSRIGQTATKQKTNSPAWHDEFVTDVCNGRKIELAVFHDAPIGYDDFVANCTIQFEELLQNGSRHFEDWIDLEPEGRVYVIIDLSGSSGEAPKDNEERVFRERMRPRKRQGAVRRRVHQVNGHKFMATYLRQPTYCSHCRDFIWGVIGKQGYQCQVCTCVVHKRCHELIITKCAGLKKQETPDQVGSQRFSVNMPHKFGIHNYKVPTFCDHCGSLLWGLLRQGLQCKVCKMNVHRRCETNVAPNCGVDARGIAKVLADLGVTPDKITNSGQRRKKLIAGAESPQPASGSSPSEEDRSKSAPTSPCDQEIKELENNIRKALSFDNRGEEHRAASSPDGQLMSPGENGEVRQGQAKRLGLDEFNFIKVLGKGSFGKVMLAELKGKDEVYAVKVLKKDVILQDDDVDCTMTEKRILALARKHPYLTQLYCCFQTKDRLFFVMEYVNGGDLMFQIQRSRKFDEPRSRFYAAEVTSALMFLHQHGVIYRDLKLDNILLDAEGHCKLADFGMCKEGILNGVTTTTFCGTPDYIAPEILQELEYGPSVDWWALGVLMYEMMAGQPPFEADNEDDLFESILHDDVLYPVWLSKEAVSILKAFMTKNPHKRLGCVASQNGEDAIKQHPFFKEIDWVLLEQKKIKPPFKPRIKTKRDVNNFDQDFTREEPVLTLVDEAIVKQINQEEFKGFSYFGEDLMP
# [7] = target: T3, Protein kinase C eta type (Homo sapiens, UniProt P24723); assay: Evaluated against recombinant human Protein kinase C eta; outline: as §1
# [8] = target: neutrophil superoxide release (Homo sapiens); assay: Inhibition of neutrophil superoxide release
# [9] = Evaluated against bovine heart Protein Kinase A (PKA)
# [10] = target: T3, Protein kinase C eta type; assay: Inhibition of recombinant human Protein kinase C eta; outline: as §1
# [11] = Inhibition of rat brain Casein kinase II
# Outline: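 Casein kinase II isolated from rat brain homogenate; 20 mM Tris-HCl pH 7.5, 5 mM NaF, casein substrate, 10 mM MgCl2, 30 μM [γ-32P]ATP, inhibitor in DMSO. Room temperature 10 min, stopped with ice-cold TCA plus BSA; precipitate filtered onto glass fiber and β-counted.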
# [12] = Inhibition of rat brain Ca 2+/Calmodulin dependent kinase
# Outline: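 Ca2+/calmodulin kinase isolated from rat brain homogenate; 50 mM Tris-HCl pH 7.5, 5 mM β-mercaptoethanol, 400 μM EGTA, 700 μM CaCl2, 10 mM MgCl2, 200 μg/mL histone type HA, 30 μM [γ-32P]ATP, inhibitor in DMSO. Room temperature 10 min, ice-cold TCA plus BSA stop, precipitate filtered and β-counted.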
# [13] = target: Proto-oncogene tyrosine-protein kinase Src (Homo sapiens, UniProt P12931); assay: Inhibition of src Protein Tyrosine Kinase
# Outline: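 p60src tyrosine kinase with Raytide peptide substrate, run by the supplier's protocol except that Triton X-100 replaced Brij 35.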
# Protein kinase C delta type, sequence (Q05655 whole entry): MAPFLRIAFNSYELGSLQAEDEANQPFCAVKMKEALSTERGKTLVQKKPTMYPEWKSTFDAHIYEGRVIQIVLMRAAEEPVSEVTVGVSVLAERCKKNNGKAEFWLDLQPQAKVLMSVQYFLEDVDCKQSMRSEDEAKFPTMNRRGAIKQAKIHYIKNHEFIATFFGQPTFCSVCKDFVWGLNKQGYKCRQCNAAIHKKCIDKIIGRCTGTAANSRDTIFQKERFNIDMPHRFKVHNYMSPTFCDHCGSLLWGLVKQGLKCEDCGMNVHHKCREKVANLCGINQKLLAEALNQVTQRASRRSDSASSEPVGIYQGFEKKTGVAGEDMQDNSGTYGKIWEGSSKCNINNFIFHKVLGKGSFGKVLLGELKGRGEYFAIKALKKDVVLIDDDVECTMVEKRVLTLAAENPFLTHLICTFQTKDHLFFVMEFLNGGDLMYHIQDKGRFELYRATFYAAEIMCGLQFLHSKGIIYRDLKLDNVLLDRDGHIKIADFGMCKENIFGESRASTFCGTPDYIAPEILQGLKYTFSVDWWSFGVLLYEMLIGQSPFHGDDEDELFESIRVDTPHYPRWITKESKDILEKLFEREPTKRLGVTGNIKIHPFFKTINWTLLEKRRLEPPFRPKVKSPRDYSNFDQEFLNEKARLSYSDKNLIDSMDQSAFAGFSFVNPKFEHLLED
# T3 sequence (P24723 whole entry): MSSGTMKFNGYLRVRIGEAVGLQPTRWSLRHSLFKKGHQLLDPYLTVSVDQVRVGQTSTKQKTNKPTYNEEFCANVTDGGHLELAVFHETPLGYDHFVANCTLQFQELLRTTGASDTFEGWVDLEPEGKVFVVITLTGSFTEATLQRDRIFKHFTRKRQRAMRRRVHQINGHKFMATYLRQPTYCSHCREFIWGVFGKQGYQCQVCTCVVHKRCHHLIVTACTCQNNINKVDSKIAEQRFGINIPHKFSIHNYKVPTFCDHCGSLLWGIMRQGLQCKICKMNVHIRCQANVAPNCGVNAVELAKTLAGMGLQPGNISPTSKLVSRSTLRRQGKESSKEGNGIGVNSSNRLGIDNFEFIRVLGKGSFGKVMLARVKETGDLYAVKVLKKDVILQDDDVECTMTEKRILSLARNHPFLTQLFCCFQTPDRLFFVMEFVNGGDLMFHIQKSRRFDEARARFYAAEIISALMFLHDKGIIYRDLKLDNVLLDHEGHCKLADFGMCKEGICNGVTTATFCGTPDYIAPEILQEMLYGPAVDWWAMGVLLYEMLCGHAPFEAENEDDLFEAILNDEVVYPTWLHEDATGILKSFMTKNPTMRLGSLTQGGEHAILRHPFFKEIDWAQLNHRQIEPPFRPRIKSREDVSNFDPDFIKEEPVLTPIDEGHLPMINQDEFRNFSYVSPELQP
# T1 sequence (P05771 whole entry): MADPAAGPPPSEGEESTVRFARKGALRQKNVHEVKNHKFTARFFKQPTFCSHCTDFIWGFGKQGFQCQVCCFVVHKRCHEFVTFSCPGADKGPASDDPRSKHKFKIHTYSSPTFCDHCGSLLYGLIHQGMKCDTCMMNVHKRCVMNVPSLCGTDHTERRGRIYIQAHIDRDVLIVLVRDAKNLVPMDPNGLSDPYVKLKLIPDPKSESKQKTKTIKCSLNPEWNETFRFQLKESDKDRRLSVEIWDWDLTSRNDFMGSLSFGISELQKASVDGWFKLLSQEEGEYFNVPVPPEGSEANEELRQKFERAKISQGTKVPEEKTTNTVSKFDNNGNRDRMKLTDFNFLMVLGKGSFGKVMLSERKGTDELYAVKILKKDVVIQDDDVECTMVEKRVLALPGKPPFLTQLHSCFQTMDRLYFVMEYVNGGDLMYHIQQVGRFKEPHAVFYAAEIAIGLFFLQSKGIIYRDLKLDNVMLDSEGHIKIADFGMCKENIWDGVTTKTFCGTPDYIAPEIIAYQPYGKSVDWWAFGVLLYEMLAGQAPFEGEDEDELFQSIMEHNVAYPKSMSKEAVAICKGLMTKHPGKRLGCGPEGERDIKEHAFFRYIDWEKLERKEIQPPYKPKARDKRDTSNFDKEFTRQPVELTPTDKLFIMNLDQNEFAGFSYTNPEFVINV
# Proto-oncogene tyrosine-protein kinase Src, sequence (P12931 2-536 limits assumed): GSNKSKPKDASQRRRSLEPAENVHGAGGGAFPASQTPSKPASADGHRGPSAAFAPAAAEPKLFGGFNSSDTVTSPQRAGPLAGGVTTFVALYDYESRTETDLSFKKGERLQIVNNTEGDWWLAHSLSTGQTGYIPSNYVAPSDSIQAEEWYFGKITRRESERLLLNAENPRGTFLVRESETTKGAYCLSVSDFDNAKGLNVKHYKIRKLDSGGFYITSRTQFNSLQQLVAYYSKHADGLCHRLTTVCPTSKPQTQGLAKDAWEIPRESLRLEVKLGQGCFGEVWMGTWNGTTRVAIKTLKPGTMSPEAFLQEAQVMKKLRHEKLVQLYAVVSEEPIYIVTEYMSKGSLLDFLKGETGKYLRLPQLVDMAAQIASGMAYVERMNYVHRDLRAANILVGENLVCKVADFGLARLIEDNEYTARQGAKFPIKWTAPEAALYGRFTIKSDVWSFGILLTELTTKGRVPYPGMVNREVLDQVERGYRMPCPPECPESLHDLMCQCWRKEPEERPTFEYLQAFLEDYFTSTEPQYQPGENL
IC50 [1] [nM],IC50 [2] [nM],IC50 [3] [nM],IC50 [4] [nM],IC50 [5] [nM],IC50 [6] [µM],IC50 [7] [nM],IC50 [8] [µM],IC50 [9] [µM],IC50 [10] [µM],IC50 [11] [µM],IC50 [12] [µM],IC50 [13] [µM],Structure (SMILES)
2200,340,4500,360,18000,38,< 50,0.93,> 50,–,–,–,–,COC(=O)c1cccc(O)c1C(=O)c1c(O)cc(C(=O)OC[C@@H](Cc2ccc(O)cc2)NS(=O)(=O)c2ccccc2)cc1O
–,2800,–,22000,45000,> 50,18000,–,> 50,–,–,–,–,O=C(NC(COC(=O)c1cc(O)c(C(=O)c2c(O)cccc2C(=O)O)c(O)c1)Cc1ccc(O)cc1)c1ccccc1 (configuration not stated)
2800,1800,2700,2600,3200,39,35000,–,> 50,–,–,–,–,O=C(OCC(Cc1ccc(O)cc1)NS(=O)(=O)c1ccc2ccccc2c1)c1cc(O)c(C(=O)c2c(O)cccc2C(=O)O)c(O)c1 (configuration not stated)
4500,7500,6600,410,11000,13,230,–,8.4,–,–,–,–,O=C(NCCOC(=O)c1cc(O)c(C(=O)c2c(O)cccc2C(=O)O)c(O)c1)c1ccc(O)cc1
30,7,470,3,210,0.46,3,–,> 50,–,–,–,–,O=C(OC[C@@H](Cc1ccc(O)cc1)NS(=O)(=O)c1ccccc1)c1cc(O)c(C(=O)c2c(O)cccc2C(=O)O)c(O)c1
230,20,2600,30,1900,2.3,20,–,> 50,–,–,–,–,O=C(OC[C@H](Cc1ccc(O)cc1)NS(=O)(=O)c1ccccc1)c1cc(O)c(C(=O)c2c(O)cccc2C(=O)O)c(O)c1
880,500,4200,270,4000,30,1400,–,> 50,–,–,–,–,CN(C)C(COC(=O)c1cc(O)c(C(=O)c2c(O)cccc2C(=O)O)c(O)c1)Cc1ccc(O)cc1 (configuration not stated)
30,30,30,23,67,–,20,–,0.06,–,–,–,–,O=C(NC1CNCCCC1OC(=O)c1cc(O)c(C(=O)c2c(O)cccc2C(=O)O)c(O)c1)c1ccc(O)cc1 (racemic)
460,750,4100,300,7800,–,170,–,–,–,–,–,–,COC(=O)c1cccc(O)c1C(=O)c1c(O)cc(C(=O)OCCCc2ccc(O)cc2)cc1O
20,20,250,20,220,0.24,10,–,> 50,–,–,–,–,O=C(OC1CCCC1Oc1ccc(O)cc1)c1cc(O)c(C(=O)c2c(O)cccc2C(=O)O)c(O)c1 (configuration not stated)
70,20,3500,4200,6100,15,100,–,> 150,–,–,–,–,Cc1ccc(S(=O)(=O)N2CCC[C@@H](OC(=O)c3cc(O)c(C(=O)c4c(O)cccc4C(=O)O)c(O)c3)[C@H](NC(=O)c3ccc(O)cc3)C2)cc1

# More lines, now with the values behind:
Structure (SMILES),IC50 [1] [nM],IC50 [2] [nM],IC50 [3] [nM],IC50 [4] [nM],IC50 [5] [nM],IC50 [6] [µM],IC50 [7] [nM],IC50 [8] [µM],IC50 [9] [µM],IC50 [10] [µM],IC50 [11] [µM],IC50 [12] [µM],IC50 [13] [µM]
O=C(OC1CCCC1Cc1ccc(O)cc1)c1cc(O)c(C(=O)c2c(O)cccc2C(=O)O)c(O)c1 (stereo in doubt; 20b),20,20,130,30,160,0.5,10,–,–,–,–,–,–
CS(=O)(=O)NC(COC(=O)c1cc(O)c(C(=O)c2c(O)cccc2C(=O)O)c(O)c1)Cc1ccc(O)cc1 (configuration not stated),220,430,5000,410,23000,> 50,390,–,> 50,–,–,–,–
O=C(NC1CCCC1OC(=O)c1cc(O)c(C(=O)c2c(O)cccc2C(=O)O)c(O)c1)c1ccc(O)cc1 (configuration not stated),40,50,10,0.9,40,0.05,0.6,–,–,–,–,–,–
O=C(OCC(NS(=O)(=O)c1ccccc1)c1ccc(O)cc1)c1cc(O)c(C(=O)c2c(O)cccc2C(=O)O)c(O)c1 (configuration not stated),11000,2800,4800,1900,> 50000,> 50,–,–,> 50,3.3,–,–,–
O=C(NC(COC(=O)c1cc(O)c(C(=O)c2c(O)cccc2C(=O)O)c(O)c1)Cc1ccc(O)cc1)c1ccc(O)cc1 (configuration not stated),3600,3000,2900,820,18000,> 50,2300,–,> 50,–,–,–,–
O=C(OC1CNCC1Cc1ccc(O)cc1)c1cc(O)c(C(=O)c2c(O)cccc2C(=O)O)c(O)c1 (configuration not stated),10,30,40,5,260,1.8,20,–,–,–,–,–,–
COC(=O)c1cccc(O)c1C(=O)c1c(O)cc(C(=O)OC2CNCC2Cc2ccc(O)cc2)cc1O (configuration not stated),110,250,380,100,2200,–,500,–,–,–,–,–,–
O=C(OCC(COc1ccc(O)cc1)NS(=O)(=O)c1ccccc1)c1cc(O)c(C(=O)c2c(O)cccc2C(=O)O)c(O)c1 (configuration not stated),1600,830,1600,220,18000,47,500,–,> 50,–,–,–,–
O=C(OCCCc1ccc(O)cc1)c1cc(O)c(C(=O)c2c(O)cccc2C(=O)O)c(O)c1,210,270,830,130,1900,4.1,< 50,–,> 50,–,–,–,–
CC(CCc1ccc(O)cc1)OC(=O)c1cc(O)c(C(=O)c2c(O)cccc2C(=O)O)c(O)c1 (configuration not stated),40,30,250,30,410,0.28,20,–,> 50,–,> 50,> 50,–
O=C(OCCCCc1ccc(O)cc1)c1cc(O)c(C(=O)c2c(O)cccc2C(=O)O)c(O)c1,960,370,1400,290,3300,30,250,–,> 50,–,–,–,–
O=C(N[C@@H]1CNCCC[C@H]1OC(=O)c1cc(O)c(C(=O)c2c(O)cccc2C(=O)O)c(O)c1)c1ccc(O)cc1 [BALANOL],–,–,–,20,–,–,–,–,0.04,–,–,0.03,> 10
O=C(OCC(Cc1ccc(O)cc1)NS(=O)(=O)c1ccccc1)c1cc(O)c(C(=O)c2c(O)cccc2C(=O)O)c(O)c1 (configuration not stated),220,30,220,40,110,0.32,20,–,> 50,–,> 50,32,> 12.5
COC(=O)c1cccc(O)c1C(=O)c1c(O)cc(C(=O)OC2CCCC2Cc2ccc(O)cc2)cc1O (configuration not stated),100,90,1700,50,1400,4.5,40,–,> 50,–,–,–,–
